Compound activity (PubChem BioAssay)
TAAR1 antag = human TAAR1 antagonism. Q96RJ0. CHO RD-HGA16 TAAR1, Fluo-8 calcium fluorescence, antagonist. inhibition, % at 3 µM. 1.5% of 360,000 active. AID 624466;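 active = inhibition above a per-plate cutoff, the mean inhibition of test compounds on that plate plus 3 SD, cut at about 49% in these data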;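 also: 0% = DMSO plus EC80 beta-PEA response and 100% = DMSO alone without agonist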
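Assay system: RD-HGA16 CHO cells with stable hTAAR1 and Gα16 / Reagent: EC80 β-phenethylamine stimulus / Doses: 3 µM, single point / Timing: dye loading 75 min at 37 °C, then 30 min room temperature / Measured by: Fluo-8 intracellular calcium dye fluorescence, real-time kinetic reads / Controls: vehicle wells and EC80 agonist wells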
V1aR counter = counter-screen for oxytocin receptor agonists: human V1a receptor agonists | P37288 | CHO-V1R cells, Fluo-8 calcium fluorescence, agonist mode; 0% DMSO, 100% 3 nM vasopressin | activation, % at 3 µM | 0.25% of 320,000 active;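 active = activation above the mean activation of all tested compounds plus 3 SD, per screening run, cut at about 20% in these data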;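 also: signal is peak over basal fluorescence ratio across a 100 second FLIPR read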
OXTR potentiate = potentiators of human oxytocin receptor. CHO-OTR cells, Fluo-8 calcium fluorescence, potentiator mode; 0% = oxytocin EC15, 100% = EC100. activation, % at 3 µM. 0.061% of 320,000 active;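 active = activation above that plate's cutoff, the mean activation of tested compounds plus 3 SD, cut at about 6.6% in these data, passing the limit was not always enough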;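 also: 100% uses oxytocin at 75 nM as the full agonist control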
Target sequence (P30559 whole entry, looked up): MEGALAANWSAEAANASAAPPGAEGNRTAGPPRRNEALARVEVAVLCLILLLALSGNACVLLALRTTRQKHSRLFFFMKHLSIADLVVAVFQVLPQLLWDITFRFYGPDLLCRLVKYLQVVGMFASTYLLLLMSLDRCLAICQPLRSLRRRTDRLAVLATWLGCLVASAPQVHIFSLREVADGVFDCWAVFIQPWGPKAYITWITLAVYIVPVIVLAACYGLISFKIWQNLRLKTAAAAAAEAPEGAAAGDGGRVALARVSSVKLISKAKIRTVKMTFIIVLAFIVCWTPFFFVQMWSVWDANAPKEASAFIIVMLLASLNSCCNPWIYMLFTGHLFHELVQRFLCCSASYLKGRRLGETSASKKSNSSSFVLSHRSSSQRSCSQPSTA
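Replication – single well per compound, singlicate · Assay system – CHO cell line stably expressing human OTR · Timing – 6 min pre-incubation, 100 s read · Measure – normalized max/min fluorescence ratio, % activation · Doses – 3.0 µM, one dose · Detection – Fluo-8 calcium dye fluorescence · Probe or stimulus – oxytocin near EC15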
TAAR1 agonist = human TAAR1 agonism. AID 624467. 0.99% of 360,000 active. CHO RD-HGA16 TAAR1, Fluo-8 calcium fluorescence; vehicle wells 0%, saturating PEA agonist 100%. activation, % at 3 µM;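 active = activation above the mean activation of all test compounds in the run plus 3 SD, cut at about 38% in these data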
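System: CHO-derived RD-HGA16 cells with stable Gα16 and human TAAR1. Times: 17-24 h plating, Fluo-8 75 min 37 °C, 30 min RT. Measured by: calcium-sensitive Fluo-8 signal, excitation 470-495, emission 515-575 nm. Read-out basis: % activation relative to PEA EC100 response. Control set: DMSO and PEA EC100. Repeats: no replicates (n 1).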
OXTR agonist = human OXTR agonism; P30559; CHO-OTR cells, Fluo-8 calcium fluorescence; normalized: DMSO 0%, oxytocin 100%; activation, % at 3 µM; 0.32% of 320,000 active;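 active = activation above the mean of all tested compounds plus 3 SD, cutoff set per screening run, cut at about 20% in these data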;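 also: peak over basal fluorescence ratio from a 100 s FLIPR kinetic read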
An asterisk follows results filed as active; x = no result shown. In the library only some 2.3% were active in any assay of this set; here they are far more common.

SMILES	TAAR1 antag	V1aR counter	OXTR potentiate	TAAR1 agonist	OXTR agonist
C[C@H](NC(=O)c1nc[nH]c1C(=O)N[C@@H](C)c1ccccc1)c1ccccc1	53.9*	-0.8	-1.4	41.8*	-1.7
CCc1cccc(C)c1NC(=O)C1CCCO1 (centres undefined)	1.9	0.5	-1.4	9.8	1.6
CC(=O)Nc1ccc(S(=O)(=O)N(C)c2ccc(OCC(=O)Nc3ccccc3C(C)=O)cc2)cc1	55.0*	x	x	13.0	x
O=C(Cc1csc(-c2ccc(F)cc2)n1)Nc1cccc(S(=O)(=O)NC2=NCCC2)c1	-20.8	-0.3	-7.1	-0.7	-2.1
COc1ccc(NC(=O)c2ccc(COc3ccccc3Br)o2)cc1OC	80.3*	1.2	-13.9	4.4	-0.4
COc1ccc(NC(=O)Cn2cnc3c(cnn3C(C)(C)C)c2=O)cc1OC	-18.0	1.4	-1.8	1.0	1.8
CN(CC(=O)Nc1cccc(F)c1)C(=O)c1cc(-c2ccco2)nc2ccccc12	44.1	-0.8	-5.8	11.1	-1.2
CCOc1ccc2nc(N/C(N)=N/C(=S)Nc3ccc(OC)cc3)nc(C)c2c1	-5.8	-0.6	-10.4	-0.7	-0.8
O=C(NCCc1cccs1)C1CCC(=O)N(CCc2cccc(F)c2)C1 (centres undefined)	-9.6	0.2	-13.3	41.8*	-1.7
CC(Sc1nc2ccccc2c(=O)n1C)C(=O)Nc1ccc2c(c1)OCCO2 (centres undefined)	9.4	4.6	-7.0	19.5	6.2
O=C(Nn1c(C2CCCCC2)nc2ccccc2c1=O)c1ccc(Cl)c([N+](=O)[O-])c1	-8.6	7.5	-12.8	0.5	3.1
Cc1nc2sc(C(c3ccco3)N3CCN(c4ccccc4F)CC3)c(O)n2n1 (centres undefined)	-1.8	0.9	-5.2	19.6	0.5
COc1cc(/C=N/Nc2nc(Nc3ccc(C)cc3)nc(-n3nc(C)cc3C)n2)cc(OC)c1OC	39.5	-1.1	-6.2	10.2	-1.4
CCCN1CC(=O)N2C(c3ccccc3)c3[nH]c4ccccc4c3C[C@H]2C1=O (some centres undefined)	-2.3	x	x	13.2	x
O=C(NCC(=O)N(c1ccc(F)cc1)C(C(=O)NCC1CCCO1)c1ccccc1)c1ccco1 (centres undefined)	24.8	0.1	-12.0	8.6	-0.3
COC(=O)[C@H](C)[C@@H]1C[C@@]1(C)[C@@H](NC(=O)OCc1ccccc1)c1ccccc1	28.9	-1.5	-4.3	14.2	-0.6
COc1cc(/C=C(\C#N)C(=O)c2c[nH]c3ccccc23)cc(OC)c1O	-8.4	6.6	-17.7	40.6*	11.5
NC(Cc1ccccc1)c1csc(NC(=O)c2cccc(OC(F)(F)F)c2)n1 (centres undefined)	12.1	x	x	44.6*	x
CCCOc1ccc(N2C(=O)CC(NCc3ccc(S(N)(=O)=O)cc3)C2=O)cc1 (centres undefined)	-3.9	0.4	1.0	0.6	-0.8
COc1ccc(OC)c(-c2csc(NC(=O)CSc3ccc([N+](=O)[O-])cc3)n2)c1	48.6*	1.0	-4.2	3.9	1.2
COc1cccc(/C=C/C(=O)OCC(=O)Nc2cccc(S(=O)(=O)N3CCCCC3)c2)c1OC	10.6	4.9	-9.4	6.5	3.9
COc1ccc(NS(=O)(=O)c2ccc(C(=O)N(C)Cc3ccc(C)o3)cc2)cc1	26.7	26.8*	-10.9	49.4*	27.0*
O=C(COc1ccc(Cl)cc1)Nc1nc(-c2ccc(S(=O)(=O)N3CCOCC3)cc2)cs1	62.4*	3.9	-4.2	17.0	2.0
O=C(Nc1ccccc1)c1nc[nH]c1C(=O)NCCCNC(=O)c1[nH]cnc1C(=O)Nc1ccccc1	53.9*	1.0	-3.5	18.9	0.9
CC[C@H](C)[C@H](NC(=O)[C@H](Cc1ccc(O)cc1)NC(=O)[C@@H](N)C(C)C)C(=O)N[C@@H](Cc1cnc[nH]1)C(=O)N1CCC[C@H]1C(=O)N[C@@H](Cc1ccccc1)C(=O)O	x	25.1*	-24.6	x	71.7*
SMILES	TAAR1 antag	V1aR counter	OXTR potentiate	TAAR1 agonist	OXTR agonist
CCn1c(SC(C)C)nnc1-c1c[nH]c2ccccc12	-19.9	-1.1	-2.0	0.8	-0.5
COc1cc(/C=C2\C(=N)N3N=C(S(C)(=O)=O)SC3=NC2=O)ccc1OS(=O)(=O)c1ccc(C)cc1	0.8	-0.5	-12.2	1.1	-1.6
CC(C)c1ccccc1NC(=O)COC(=O)c1c2c(nc3ccccc13)CCN(Cc1ccccc1)C2	58.9*	-1.1	-12.7	11.7	-0.8
Cc1noc(N)c1C1(O)C(=O)N(C(C)C)c2ccccc21 (centres undefined)	-5.5	0.8	3.8	3.6	1.4
COc1cc(N2CCCC2)c(OC)cc1/C=C(/C#N)c1cccc(F)c1	x	20.5*	-11.6	x	20.7*
O=C1OC[C@@H]2CCCN2C(=O)[C@@H](CC(=O)N(CCO)Cc2ccccc2)C/C=C\C[C@@H]1Cc1ccc(F)cc1	53.9*	0.5	-1.6	26.1	-0.8
Clc1ccc(Cn2ncc3c(N4CCCC4)ncnc32)cc1	9.9	2.8	-13.2	12.8	0.0
O=C(CC1SC(=Nc2cccc3ccccc23)N(Cc2ccccn2)C1=O)Nc1ccccc1Br (centres undefined)	-34.5	2.0	-5.7	2.2	2.5
COc1ccc(Cn2nnnc2C(c2ccccc2)N2CCN(C3CCCC3)CC2)cc1 (centres undefined)	-3.9	x	x	2.5	x
COCCCNC(=O)CN(CCc1ccccc1)S(=O)(=O)c1ccccc1	-6.0	0.1	-8.3	3.1	0.0
COc1ccccc1-c1nc2c(c(SCC(=O)N3CCCCC3)n1)Cc1c(CO)cnc(C)c1O2	53.6*	3.3	-5.8	9.5	0.2
O=C(CNC(=O)c1[nH]cnc1C(=O)N[C@@H](Cc1ccccc1)C(=O)OCc1ccccc1)OCc1ccccc1	63.9*	0.6	-8.4	11.9	0.9
O=[N+]([O-])c1ccc(NC(=S)NCCc2ccc(Cl)cc2)cc1	56.8*	7.5	-31.4	8.2	14.9
O=S(=O)(Nc1cc(Cl)ccn1)c1ccc(Cl)cc1	-2.4	-0.5	-3.9	5.6	-1.9
CC(C)(C)OC(=O)NCc1ccc(NC(=O)c2nc[nH]c2C(=O)NCCNC(=O)c2[nH]cnc2C(=O)Nc2ccc(CNC(=O)OC(C)(C)C)cc2)cc1	x	2.4	-4.4	x	1.6
O=C(CNC(=O)c1ccccc1)NCC(=O)OCc1ccccc1Cl	-6.1	0.9	3.6	-0.4	-0.6
CCC(C)NC(=O)/C(=C/c1ccco1)c1ccccc1 (centres undefined)	-18.5	-0.5	-6.0	6.8	-1.7
COc1ccc(C2/C=C\CN(S(=O)(=O)c3cccc4cccnc34)CC(=O)N2Cc2ccc(F)cc2)cc1 (centres undefined)	50.0*	-0.5	-11.4	12.6	0.1
O=c1c2ccc([N+](=O)[O-])cc2ncn1CCOc1ccc(Cl)cc1	63.5*	0.3	-4.4	20.8	-1.1
Cc1ccc(C(C(=O)NCc2ccc(F)cc2)N(CCCO)C(=O)C2COc3ccccc3O2)o1 (centres undefined)	51.8*	1.8	-16.0	16.0	2.4
COc1ccc2c(c1)[nH]c1c(=O)n(Cc3ccco3)cnc12	36.4	11.0	-14.3	47.5*	10.5
CC1(C)Cc2c(sc(NC(=O)c3ccc(C(=O)c4ccccc4)cc3)c2C(N)=O)C(C)(C)N1	16.6	8.7	-14.8	46.4*	16.8
